Assay [1] deals with Staphylococcus aureus. The assay can be described thus: Antibacterial activity against Staphylococcus aureus ATCC 25923 by microdilution assay. The format is functional. In short, it runs like this: (§1)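 Turbidimetric broth microdilution. Log-phase cells were washed and resuspended in broth (LB at 37 °C for B. subtilis and S. aureus; oat bran broth at 28 °C for S. scabies) and seeded at 1 × 10⁵ CFU/mL. Twofold serial dilutions were made with DMSO ≤1% (v/v). A620 was read, then plates were incubated with vigorous shaking. MIC was the lowest concentration with no apparent growth versus vehicle-only medium without cells. Run in triplicate.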

The subject of assay [2] is Bacillus subtilis. The assay can be described thus: Antibacterial activity against Bacillus subtilis ATCC 6051 by microdilution assay. In kind it is functional. Summed up:
as §1
In general terms: Broth dilution looks for growth in wells or tubes with falling amounts of substance.

Assay [3] concerns Streptomyces scabiei. The assay can be described thus: Antibacterial activity against Streptomyces scabiei CGMCC4.7610246 by microdilution assay. The format is functional. Summed up:
as §1

Assay [4] has as its system Pseudomonas aeruginosa. The assay can be described thus: Antibacterial activity against multi-drug resistant Pseudomonas aeruginosa at 100 uM measured after 5 to 6 hrs by microdilution assay. The format is functional, organism-based. In short, it runs like this: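 Log-phase cells seeded at 1 × 10⁵ CFU/mL. Single-dose screen at 100 μM, with DMSO cosolvent at most 1% v/v. Growth measured turbidimetrically at 620 nm, before and after incubation with vigorous shaking.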

In assay [5] the test system is Escherichia coli. Nature of the assay: Antibacterial activity against Escherichia coli at 100 uM measured after 5 to 6 hrs by microdilution assay. The format is functional, organism-based.
Assay [6] concerns Pseudomonas aeruginosa. The assay can be described thus: Antibacterial activity against Pseudomonas aeruginosa at 100 uM measured after 5 to 6 hrs by microdilution assay. In kind it is functional, organism-based.
Assay [7] deals with Staphylococcus aureus. Nature of the assay: Antibacterial activity against methicillin-resistant Staphylococcus aureus by microdilution assay. In kind it is functional. In short, it runs like this: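 Log-phase cells seeded at 1 × 10⁵ CFU/mL. Twofold serial dilutions made in broth with DMSO cosolvent, at most 1% v/v. Turbidity read at 620 nm before and after incubation with vigorous shaking. MIC is the lowest concentration with no apparent growth versus the medium-plus-vehicle control. Run in triplicate.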

Each structure is given as a SMILES string. ≈ marks a conversion by molar mass, not a printed value. Calls of active or inactive are those of the source.

`CC1(C)[C@@H](O)[C@@H](O)[C@H](O)[C@]2(C)[C@H]3CC=C4[C@@H]5C[C@@](C)(C(=O)O)CC[C@]5(C)CC[C@@]4(C)[C@]3(C)CC[C@@H]12`: the MIC – broadly, the smallest concentration in the dilution series that meets the test's criterion for growth inhibition – in assay [1] was 15.6 µg/mL (≈ 31.9 µM); in assay [2], over 31.2 µg/mL; in assay [3], 31.2 µg/mL (≈ 63.8 µM); in assay [7] it was over 32 µg/mL. In addition, the outcome in assay [4], in assay [5] and in assay [6] was inactive.

Regarding `CC1(C)C(=O)CC[C@]2(C)[C@H]3C(=O)C=C4[C@@H]5C[C@@](C)(C(=O)OCc6ccccc6)CC[C@]5(C)CC[C@@]4(C)[C@]3(C)CC[C@@H]12`, the MIC in assay [1], in assay [2], in assay [3] and in assay [7] was over 50 µg/mL each time. Besides, the result in assay [4], in assay [5] and in assay [6] was inactive.

For the compound `CC1(C)[C@@H](O)[C@@H](O)[C@H](O)[C@]2(C)[C@H]3CC=C4[C@@H]5C[C@@](C)(C(=O)OCc6ccccc6)CC[C@]5(C)CC[C@@]4(C)[C@]3(C)CC[C@@H]12`, the MIC is over 36.9 µg/mL in assay [1], over 36.9 µg/mL in assay [2], over 36 µg/mL in assay [3] and 8 µg/mL (≈ 13.8 µM) in assay [7]. The result in assay [4], in assay [5] and in assay [6] was inactive.

With `CC1(C)[C@@H](O)[C@@H](O)[C@H](O)[C@]2(C)[C@H]3C(=O)C=C4[C@@H]5C[C@@](C)(C(=O)O)CC[C@]5(C)CC[C@@]4(C)[C@]3(C)CC[C@@H]12`, the MIC in assay [1], in assay [2], in assay [3] and in assay [7] was over 50 µg/mL each time. Further, the outcome in assay [4], in assay [5] and in assay [6] was inactive.

On to `CC1(C)[C@@H](O)CC[C@]2(C)[C@H]3CC=C4[C@@H]5C[C@@](C)(C(=O)OCc6ccccc6)CC[C@]5(C)CC[C@@]4(C)[C@]3(C)CC[C@@H]12`, for which the MIC in assay [1], in assay [2], in assay [3] and in assay [7] was over 50 µg/mL throughout. Besides, the outcome in assay [4], in assay [5] and in assay [6] was inactive.

As for `CCCOC(=O)[C@@]1(C)CC[C@]2(C)CC[C@]3(C)C(=CC[C@@H]4[C@@]5(C)[C@@H](O)[C@H](O)[C@H](O)C(C)(C)[C@@H]5CC[C@]43C)[C@@H]2C1`, the MIC in assay [1] is 8.4 µg/mL (≈ 15.8 µM); in assay [2], over 33.9 µg/mL; in assay [3], over 33.9 µg/mL; in assay [7] it was 8 µg/mL (≈ 15.1 µM). Moreover, the outcome in assay [4], in assay [5] and in assay [6] was inactive.

For `CCCOC(=O)[C@@]1(C)CC[C@]2(C)CC[C@]3(C)C(=CC(=O)[C@@H]4[C@@]5(C)[C@@H](O)[C@H](O)[C@H](O)C(C)(C)[C@@H]5CC[C@]43C)[C@@H]2C1`, the MIC in assay [1] is 4.3 µg/mL (≈ 7.89 µM); in assay [2], over 34.8 µg/mL; in assay [3], 4.3 µg/mL (≈ 7.89 µM); in assay [7], 2 µg/mL (≈ 3.67 µM). In addition, the result in assay [4], in assay [5] and in assay [6] was inactive.

For the compound `CCCCOC(=O)[C@@]1(C)CC[C@]2(C)CC[C@]3(C)C(=CC(=O)[C@@H]4[C@@]5(C)[C@@H](O)[C@H](O)[C@H](O)C(C)(C)[C@@H]5CC[C@]43C)[C@@H]2C1`, the MIC in assay [1] is over 35.7 µg/mL; in assay [2], over 35.7 µg/mL; in assay [3] it was 4.4 µg/mL (≈ 7.87 µM); in assay [7], 4 µg/mL (≈ 7.16 µM). Moreover, the result in assay [4], in assay [5] and in assay [6] was inactive.

For the compound `CCCCOC(=O)[C@@]1(C)CC[C@]2(C)CC[C@]3(C)C(=CC[C@@H]4[C@@]5(C)[C@@H](O)[C@H](O)[C@H](O)C(C)(C)[C@@H]5CC[C@]43C)[C@@H]2C1`, the MIC is over 34.8 µg/mL in assay [1], over 34.8 µg/mL in assay [2], 4.3 µg/mL (≈ 7.89 µM) in assay [3] and over 32 µg/mL in assay [7]. For the same compound, the result in assay [4], in assay [5] and in assay [6] was inactive.

Regarding `CC1(C)[C@@H](O)[C@@H](O)[C@H](O)[C@]2(C)[C@H]3CC=C4[C@@H]5C[C@@](C)(C(=O)OCc6ccc([N+](=O)[O-])cc6)CC[C@]5(C)CC[C@@]4(C)[C@]3(C)CC[C@@H]12`, the MIC in assay [1], in assay [2], in assay [3] and in assay [7] was over 50 µg/mL in each case. In addition, the outcome in assay [4], in assay [5] and in assay [6] was inactive.

With `CC1(C)[C@@H](O)[C@@H](O)[C@H](O)[C@]2(C)[C@H]3CC=C4[C@@H]5C[C@@](C)(C(=O)OCc6ccc(Cl)cc6)CC[C@]5(C)CC[C@@]4(C)[C@]3(C)CC[C@@H]12`, the MIC in assay [1], in assay [2], in assay [3] and in assay [7] was over 50 µg/mL in each case. Moreover, the result in assay [4], in assay [5] and in assay [6] was inactive.

As for `CC1(C)[C@@H](O)CC[C@]2(C)[C@H]3C(=O)C=C4[C@@H]5C[C@@](C)(C(=O)OCc6ccccc6)CC[C@]5(C)CC[C@@]4(C)[C@]3(C)CC[C@@H]12`, the MIC in assay [1], in assay [2], in assay [3] and in assay [7] was over 50 µg/mL each time. The outcome in assay [4], in assay [5] and in assay [6] was inactive.

Take `CC1(C)[C@@H](O)CC[C@]2(C)[C@H]3CC=C4[C@@H]5C[C@@](C)(C(=O)O)CC[C@]5(C)CC[C@@]4(C)[C@]3(C)CC[C@@H]12`: the MIC in assay [1], in assay [2], in assay [3] and in assay [7] was over 50 µg/mL throughout. Moreover, the outcome in assay [4], in assay [5] and in assay [6] was inactive.

For the compound `CC1(C)[C@@H](O)[C@@H]2O[C@@H]2[C@]2(C)[C@H]3CC=C4[C@@H]5C[C@@](C)(C(=O)OCc6ccccc6)CC[C@]5(C)CC[C@@]4(C)[C@]3(C)CC[C@@H]12`, the MIC in assay [1], in assay [2], in assay [3] and in assay [7] was over 50 µg/mL throughout. In addition, the outcome in assay [4], in assay [5] and in assay [6] was inactive.

Compound `CC1(C)S[C@@H]2[C@H](NC(=O)[C@H](N)c3ccccc3)C(=O)N2[C@H]1C(=O)O` [AMPICILLIN] gave an MIC in assay [1] of 1.4 µg/mL (≈ 4.01 µM).

With `CN[C@@H]1[C@H](O[C@H]2[C@H](O[C@H]3[C@H](O)[C@@H](O)[C@H](N=C(N)N)[C@@H](O)[C@@H]3N=C(N)N)O[C@@H](C)[C@]2(O)C=O)O[C@@H](CO)[C@H](O)[C@H]1O` [STREPTOMYCIN], the MIC in assay [2] is 2.9 µg/mL (≈ 4.99 µM); in assay [3] it was 5.8 µg/mL (≈ 9.97 µM).

The record behind these values is ChEMBL document CHEMBL4477166, “18β-Glycyrrhetinic Acid Derivatives Possessing a Trihydroxylated A Ring Are Potent Gram-Positive Antibacterial Agents” (2016).
